Results as given in ChEMBL document CHEMBL1921791, “Arylsulfonamidopiperidone derivatives as a novel class of factor Xa inhibitors” (Bioorg Med Chem Lett, 2011).

Legend:
[1] = Permeability from apical to basolateral side of human Caco2 cells at 3 uM; format: ADME, cell-based; details: Caco-2, read-out: permeability
Method in brief: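 Caco-2 monolayers: apical-to-basolateral permeability was measured at pH 6.5 and reported in nm/s.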

[2] = Half life in human liver microsomes at 0.5 uM at pH 7.4 in presence of NADPH; format: ADME, Microsome
Method in brief: (§1)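 Liver microsomal stability was measured with 0.5 µM compound and 1.0 mg/mL microsomal protein, in 1.0 mM NADPH, 100 mM NaPi and 5.0 mM MgCl₂, at pH 7.4 and 37 °C. Half-life was determined.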

[3] = Half life in rat liver microsomes at 0.5 uM at pH 7.4 in presence of NADPH; format: ADME, Microsome; method in brief: as §1
[4] = Half life in mouse liver microsomes at 0.5 uM at pH 7.4 in presence of NADPH; format: ADME, Microsome; method in brief: as §1
[5] = Half life in dog liver microsomes at 0.5 uM at pH 7.4 in presence of NADPH; format: ADME, Canis lupus familiaris, Microsome; method in brief: as §1
[6] = Half life in cynomolgus monkey liver microsomes at 0.5 uM at pH 7.4 in presence of NADPH; format: ADME, Macaca fascicularis, Microsome; method in brief: as §1

Row | Papp A→B at 3 µM [1] [×10⁻⁶ cm/s] | half-life at 0.5 µM [2] [min] | half-life at 0.5 µM [3] [min] | half-life at 0.5 µM [4] [min] | half-life at 0.5 µM [5] [min] | half-life at 0.5 µM [6] [min] | Structure (SMILES)
1 | 7.3 | < 2 | < 2 | < 2 | < 2 | < 2 | CC(=O)N1CC2CC(C1)CN(C(=O)CN1CCC[C@H](NS(=O)(=O)c3ccc4cc(Cl)ccc4c3)C1=O)C2
2 | < 1.5 |  |  |  |  |  | CS(=O)(=O)N1CC2CC(CN(C(=O)CN3CCC[C@H](NS(=O)(=O)c4ccc5cc(Cl)ccc5c4)C3=O)C2)C1
3 | 2.5 | < 2 | < 2 | < 2 | < 2 | < 2 | O=C(CN1CCC[C@H](NS(=O)(=O)c2ccc3cc(Cl)ccc3c2)C1=O)N1C[C@@H]2C[C@H](C1)c1cccc(=O)n1C2
4 | < 1.5 |  |  |  |  |  | NC(=O)N1CC2CC(C1)CN(C(=O)CN1CCC[C@H](NS(=O)(=O)c3ccc4cc(Cl)ccc4c3)C1=O)C2
5 | < 1.5 |  |  |  |  |  | Nc1[nH]ncc1C(=O)N1CC2CC(CN(C(=O)CN3CCC[C@H](NS(=O)(=O)c4ccc5cc(Cl)ccc5c4)C3=O)C2)C1
6 | < 1.5 |  |  |  |  |  | NC(=O)C(=O)N1CC2CC(CN(C(=O)CN3CCC[C@H](NS(=O)(=O)c4ccc5cc(Cl)ccc5c4)C3=O)C2)C1
7 | < 1.5 |  |  |  |  |  | O=C(CN1CCC[C@H](NS(=O)(=O)c2ccc3cc(Cl)ccc3c2)C1=O)N1CC2CC(C1)CN(C(=O)C1CCNCC1)C2
8 | < 1.5 |  |  |  |  |  | O=C(CN1CCC[C@H](NS(=O)(=O)c2ccc3cc(Cl)ccc3c2)C1=O)N1CC2CNCC(C2)C1
